Measured values as given in publication PMC8369490 (ACS Infectious Diseases, 2021).
In brackets after ≈: the same amount, converted by molar mass.

Assays:
[1] = test system: Rcs stress response (PrprA-mNG reporter) in E. coli TOP10F′ cells; experiment: Rcs stress reporter assay; format: cell-based; conditions: Escherichia coli, 3 h, read-out: stress reporter EC50 PrprA-mNG
Outline: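 TOP10F′ with pUA66-PrprA-mNG, at OD600 0.05 in M9, dispensed onto a 1:3 test-compound dilution series in 384-well plates. Positive control is an Hbp-secretion inhibitor at 200 μM; DMSO is the negative control. After 3 h nonshaken incubation, OD600 and mNG fluorescence (ex 488/em 535 nm) measured. EC50 derived from OD600-corrected fluorescence.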

[2] = test system: E. coli TOP10F′ cells; experiment: MIC in E. coli TOP10F′; format: cell-based; conditions: Escherichia coli, 10 h, read-out: toxicity E. coli MIC
Outline: (§1)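 Broth dilution in LB or MHB-II. Bacteria grown to mid-log at 37 °C in flasks, diluted to OD600 0.001 and added 1:1 to medium with 2-fold increasing test compound (0.5% DMSO final). Incubated at 37 °C in a plate reader with continuous linear shaking; OD600 every 15 min for 10 h. MIC is the lowest concentration with no growth detectable by OD600 at 10 h.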

[3] = test system: σ^E cell envelope stress response (PrpoE-mNG reporter) in E. coli TOP10F′ cells expressing Hbp; experiment: σ^E stress reporter assay; format: cell-based; conditions: Escherichia coli, 3 h, read-out: stress reporter EC50 PrpoE-mNG
[4] = test system: heat-shock response (PgroES-mNG reporter) in E. coli TOP10F′ cells; experiment: Heat-shock stress reporter assay; format: cell-based; conditions: Escherichia coli, 3 h, read-out: stress reporter EC50 PgroES-mNG
Outline: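 TOP10F′ carrying pEH3-empty and pUA66-PgroES-mNG, at OD600 0.05 in M9, added to 384-well plates with a 1:3 test-compound dilution series. Positive-control wells hold cells with pEH3-ssTorA-Hbp induced by 40 μM IPTG; DMSO controls included. After 3 h nonshaken incubation, OD600 and mNG fluorescence (ex 488/em 535 nm) read. EC50 from OD600-corrected fluorescence.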

[5] = test system: HEK293 cells; experiment: HEK293 cell toxicity; format: cell-based; conditions: 48 h, dose-response up to 60 μM; dash = no toxicity
Outline: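 HEK293 cells kept in DMEM with 10% FBS at 37 °C, 5% CO2. Test compound dispensed as a 1:3 dilution series from DMSO stocks; DMSO as negative and tamoxifen as positive control. About 2000 cells per well incubated 48 h at 37 °C, 5% CO2, 90% humidity. Viability read with CellTiter-Glo reagent after 2 min shaking.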

[6] = test system: Bacillus subtilis 168; experiment: MIC against bacterial strains; format: cell-based
Outline: as §1

[7] = test system: Enterobacter cloacae; experiment: MIC against bacterial strains; format: cell-based; conditions: 10 h
Outline: as §1

[8] = test system: Acinetobacter baumannii; experiment: MIC against bacterial strains; format: cell-based; conditions: 10 h
Outline: as §1

[9] = test system: Pseudomonas aeruginosa; experiment: MIC against bacterial strains; format: cell-based; conditions: 10 h
Outline: as §1

[10] = test system: Staphylococcus aureus MRSA; experiment: MIC against bacterial strains; format: cell-based; conditions: 10 h
Outline: as §1

[11] = test system: OMP levels in E. coli TOP10F′ cells; experiment: Cell envelope protein analysis; format: cell-based, Escherichia coli
Outline: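 TOP10F′ cells grown 3 h in LB in flasks with one concentration of test compound. Cells pelleted, sonicated on ice in 10 mM Tris-HCl, 3 mM EDTA, pH 8.0 with protease inhibitors. Envelopes pelleted at 200 000g for 1 h at 4 °C and solubilised overnight at 4 °C in TBS with 1% DDM. SDS-PAGE and immunoblots, loading corrected by OD600; 3 independent experiments.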

[12] = test system: Klebsiella pneumoniae; experiment: MIC against bacterial strains; format: cell-based; conditions: 10 h
Outline: as §1

[13] = test system: Escherichia coli (K12); experiment: MIC against bacterial strains; format: cell-based; conditions: 10 h
Outline: as §1

[14] = test system: E. coli MC4100 bamA101; experiment: Growth inhibition of bamA101 knockdown strain versus wild-type; format: cell-based, Escherichia coli; conditions: E. coli MC4100 bamA101, MHB-II, 10 h
Outline: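 Wild-type MC4100 and bamA101 knockdown cells grown to mid-log at 37 °C, diluted to OD600 0.001 and mixed 1:1 with MHB-II containing 2-fold increasing test compound (0.5% DMSO final) in 96-well plates. Incubated at 37 °C with continuous linear shaking; OD600 read every 15 min. The 10 h OD600 is expressed as % growth versus DMSO-treated cells (100%).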

[15] = test system: Escherichia coli (uropathogenic); experiment: MIC against bacterial strains; format: cell-based; conditions: 10 h
Outline: as §1

[16] = target: OmpT protease (Escherichia coli, UniProt P09169); experiment: OmpT protease activity, compound added after OmpT folding was completed; format: biochemical; conditions: 100 μM, added 2 h after start of folding reaction
Outline: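 BAM proteoliposomes (2 μM) mixed with SurA (140 μM) and denatured OmpT (20 μM) subreactions in Tris/HCl, pH 6.5, and held 2 h at 30 °C to prefold OmpT. Then combined with a subreaction of test compound (200 μM) or DMSO plus fluorogenic peptide; concentrations are per subreaction. Cleavage read at ex 330/em 430 nm for 80 min at 30 °C. Slope-based activity relative to DMSO.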

[17] = test system: Enterococcus faecium VRE; experiment: MIC against bacterial strains; format: cell-based; conditions: 10 h
Outline: as §1

[18] = test system: secretion of autotransporter Hbp in E. coli MC1601 degP::S210A; experiment: Hbp secretion analysis; format: cell-based, Escherichia coli; conditions: Western blotting
Outline: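 MC1061 degP::S210A cells grown in M9 to mid-log, diluted to OD600 0.1, mixed 1:1 with M9 containing test compound or DMSO (0.5% final). Hbp induced from pEH3 with 40 μM IPTG at 37 °C with shaking. Cells spun 5000g for 5 min; supernatant TCA-precipitated overnight at 4 °C. Lysates and medium run on 11% SDS-PAGE, immunoblotted (Hbp passenger, Hbp β-barrel, DegP), loading OD600-corrected.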

[19] = test system: E. coli MC4100 expressing FhuA ΔC/Δ4L; experiment: Growth inhibition of E. coli expressing open channel FhuA ΔC/Δ4L; format: cell-based, Escherichia coli; conditions: E. coli MC4100, LB, 10 h
[20] = test system: E. coli MC4100 cells; experiment: Potentiation of antibiotics; format: cell-based, Escherichia coli; conditions: E. coli MC4100, LB, 10 h
[21] = test system: BAM complex (BamABCDE) reconstituted in proteoliposomes; experiment: OmpT folding in vitro assay with BAM proteoliposomes; format: biochemical, Escherichia coli; conditions: 100 μM compound, OmpT:SurA 1:42 versus 1:7
Outline: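 BAM proteoliposomes (His-tag-purified BamABCDE in DDM, reconstituted into E. coli polar lipids) with test compound and fluorogenic peptide in Tris/HCl, pH 6.5, preincubated 5 min at 30 °C. Mixed with a second subreaction of SurA plus guanidine-denatured OmpT at 1:7 or 1:42 OmpT:SurA. Fluorescence (ex 330/em 430 nm) read every 20 s for 80 min at 30 °C. Linear-phase slopes from three replicates, as % of DMSO.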

[22] = 0.25× MIC, cell envelopes, Western blotting

Sequence of BAM complex (BamABCDE) reconstituted in proteoliposomes (P77774 20-392): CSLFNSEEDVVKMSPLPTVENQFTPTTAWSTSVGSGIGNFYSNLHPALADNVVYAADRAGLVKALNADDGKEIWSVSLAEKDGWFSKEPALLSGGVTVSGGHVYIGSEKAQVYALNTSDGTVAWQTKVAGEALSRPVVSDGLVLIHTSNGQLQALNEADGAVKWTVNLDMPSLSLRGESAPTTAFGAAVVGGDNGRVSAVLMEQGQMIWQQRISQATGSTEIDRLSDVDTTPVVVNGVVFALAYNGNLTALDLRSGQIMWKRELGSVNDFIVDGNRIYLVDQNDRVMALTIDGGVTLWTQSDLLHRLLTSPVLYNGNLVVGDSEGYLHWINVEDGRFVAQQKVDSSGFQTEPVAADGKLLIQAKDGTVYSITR
Sequence of BAM complex (BamABCDE) reconstituted in proteoliposomes (P0A903 25-344, further chain): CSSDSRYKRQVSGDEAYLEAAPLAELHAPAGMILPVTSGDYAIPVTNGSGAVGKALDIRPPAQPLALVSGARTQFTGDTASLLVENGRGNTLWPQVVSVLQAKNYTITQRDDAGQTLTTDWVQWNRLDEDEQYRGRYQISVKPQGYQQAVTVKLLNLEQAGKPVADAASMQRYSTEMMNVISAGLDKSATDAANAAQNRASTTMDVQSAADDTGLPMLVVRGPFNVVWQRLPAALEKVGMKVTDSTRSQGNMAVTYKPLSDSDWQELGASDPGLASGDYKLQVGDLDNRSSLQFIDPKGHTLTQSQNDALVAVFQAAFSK
Sequence of BAM complex (BamABCDE) reconstituted in proteoliposomes (P0A937 20-113, further chain): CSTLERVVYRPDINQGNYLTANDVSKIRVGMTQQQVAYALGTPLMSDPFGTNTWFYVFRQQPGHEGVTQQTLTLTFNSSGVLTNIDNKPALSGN
Sequence of BAM complex (BamABCDE) reconstituted in proteoliposomes (P0AC02 20-245, further chain): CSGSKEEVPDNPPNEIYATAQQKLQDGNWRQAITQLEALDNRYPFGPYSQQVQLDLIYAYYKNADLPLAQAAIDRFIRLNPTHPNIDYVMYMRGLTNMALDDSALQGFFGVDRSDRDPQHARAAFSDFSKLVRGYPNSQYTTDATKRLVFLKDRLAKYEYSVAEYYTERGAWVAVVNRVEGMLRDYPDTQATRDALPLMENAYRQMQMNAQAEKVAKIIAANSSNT
Sequence of OmpT protease (P09169 21-317): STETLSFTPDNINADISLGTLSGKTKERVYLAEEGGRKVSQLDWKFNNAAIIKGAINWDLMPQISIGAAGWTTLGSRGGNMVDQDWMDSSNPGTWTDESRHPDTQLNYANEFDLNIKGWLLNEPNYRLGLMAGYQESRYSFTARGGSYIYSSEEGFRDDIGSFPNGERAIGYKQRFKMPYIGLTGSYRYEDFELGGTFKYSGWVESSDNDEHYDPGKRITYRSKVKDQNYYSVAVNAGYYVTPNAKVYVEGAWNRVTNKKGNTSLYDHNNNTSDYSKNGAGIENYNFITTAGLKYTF

For `CCOC(=O)C1=C(O)CCC(NC(=O)OC(C)(C)C)C1` (stereo not shown) [compound 1], the EC50 [1] was 38 µM, the MIC [2] was over 200 µM and the EC50 [3] was 1 µM. For the same compound, the EC50 [4] was over 60 µM.
Work on `CC(=O)Nc1cc(-c2nc(O)c3c(n2)CCC(NC(=O)OC(C)(C)C)C3)ccn1` (stereo not shown) [compound 3] yielded an EC50 [1] of 16 µM, an MIC [2] of 25 µM (≈ 9.99 µg/mL) and an EC50 [3] of 7 µM. The “toxicity HEK293 LD50” value [5] was 20 µM and the EC50 [4] was over 60 µM.
In the case of `Nc1cc(-c2nc3c(c(NCc4ccccc4)n2)CC(N)CC3)ccn1` (stereo not shown) [compound 14, 2-(2-aminopyridin-4-yl)-N4-benzyl-5,6,7,8-tetrahydroquinazoline-4,6-diamine], the MIC ([6]; Bacillus subtilis 168, 10 h, highest concentration tested 200 μM) is reported as over 200 µM, the MIC ([6]; Bacillus subtilis, 168, 10 h) is reported as over 200 µM and the MIC [7] is reported as over 200 µM. The MIC [8] was 100 µM (≈ 34.6 µg/mL), the EC50 [1] was 12 µM and the MIC [9] was 200 µM (≈ 69.3 µg/mL). The MIC [10] was over 200 µM, the “levels of the major β-barrel OMPs OmpF, OmpC, and OmpA compared to DMSO” value ([11]; 0.25× MIC (2: 12 μM, 14: 25 μM), cell envelopes, Western blotting) was “dropped considerably” and the “level of BamA” value [11, 22] was “severely reduced”. For the same compound, the “levels of lipoproteins BamB and LpoB” value [11, 22] was “largely unaffected”, the “total levels of PhoE” value ([11]; PhoE expressed from pEH3, 0.25× MIC and 0.5× MIC, 3 h, seminative PAGE) was “reduced total levels of PhoE in a dose-dependent manner” and the MIC [12] was over 200 µM. For the same compound, the MIC [13] was 100 µM (≈ 34.6 µg/mL), the “antimicrobial effect (MIC) in bamA101 mutant versus wild-type” value [14] was “enhanced antimicrobial effect” and the MIC [15] was over 200 µM. The “effect on OmpT protease activity when added after OmpT was folded” value [16] was “inhibiting effect”, the MIC [2] was 100 µM (≈ 34.6 µg/mL) and the EC50 [3] was over 60 µM. For the same compound, the MIC [17] was over 200 µM, the “Hbp processing in cells (pro-Hbp)” value ([18]; 0.25× MIC, whole cell lysates) was “accumulation of pro-Hbp” and the “amount of secreted Hbp passenger in the spent medium” value ([18]; 2 and 14 at 0.25× MIC, spent medium) was “decreased”. The “effect of FhuA ΔC/Δ4L expression on MIC of the compound” value [19] was “did not affect”, the “toxicity HEK293 LD50” value [5] was 60 µM and the EC50 [4] was over 60 µM. The “fold decrease of MIC of vancomycin in presence of compound” value ([20]; compound at 0.25× MIC (2: 12 μM, 14: 25 μM)) was 4 fold, the “MICs of ampicillin and chloramphenicol in presence of compound” value ([20]; compound at 0.25× MIC) was “largely unaffected” and the “influence of 6-fold excess of SurA on the inhibiting effect of the compound” value [21] was “did not influence”.
`CN[C@H](CC(C)C)C(=O)N[C@H]1C(=O)N[C@@H](CC(N)=O)C(=O)N[C@H]2C(=O)N[C@H]3C(=O)N[C@H](C(=O)N[C@H](C(=O)O)c4cc(O)cc(O)c4-c4cc3ccc4O)[C@H](O)c3ccc(c(Cl)c3)Oc3cc2cc(c3O[C@@H]2O[C@H](CO)[C@@H](O)[C@H](O)[C@H]2O[C@H]2C[C@](C)(N)[C@H](O)[C@H](C)O2)Oc2ccc(cc2Cl)[C@H]1O` [vancomycin, reference compound] was tested, and the “permeability upon FhuA ΔC/Δ4L expression” value [19] was “clearly increased”.
